The subject of data set [1] is MDA-MB-231 cells. The data set is classed as cell-based, human. To be noted: cancer cells over normal cells.
The test system of a further data set is MCF-7 cells. The data set is classed as cell-based, human. To be noted: cancer cells over normal cells.
Data set [2] can be described thus: Safety assay on normal cells, MTT assay. Format: cell-based. To be noted: human, WI-38 cells (normal lung fibroblast cell line). The gist of the method:
(§1)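 MTT viability assay, run on normal WI-38 and WISH cells in parallel with MDA-MB-231 and MCF-7 breast cancer lines to judge selectivity. A series of test compounds and a reference drug were tested.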
(Tetrazolium assays rely on reduction of a dye to a coloured formazan, in cell work by metabolically active cells.)

The nature of data set [3]: Safety assay on normal cells, MTT assay. The data set is classed as cell-based. The following applies: human, WISH cells (normal amnion cell line). The gist of the method:
as §1

For a further data set, the target named is VEGFR-2 (Homo sapiens, UniProt P35968). The data set is described as follows: biochemical.
Data set [4] deals with MDA-MB-231 cells. Kind of data set: Cell cycle analysis, flow cytometry. Format: cell-based, human. The following applies: MDA-MB-231, 4.64 µM 7a, 48 h. A general note: Flow cytometry measures light scatter and fluorescence of single cells or particles in a stream.
Data set [5] concerns MDA-MB-231 cells. The data set is described as follows: Apoptosis analysis, Annexin V-FITC/PI flow cytometry. The data set is classed as cell-based, human. The gist of the method: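 Annexin V-FITC/PI flow cytometry on MDA-MB-231 cells exposed to test compound. Percentages of viable, early apoptotic, late apoptotic and necrotic cells are compared against an untreated control group of the same cells.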

In the next data set the test system is caspase-3. Kind of data set: ELISA for caspase-3 in MDA-MB-231 cells. The data set is classed as cell-based, human. In general terms: In an ELISA, binding on a coated surface is turned into a signal by an enzyme label.
For another data set, the system named is Bcl-2. Kind of data set: ELISA for Bcl-2 in MDA-MB-231 cells. The data set is classed as cell-based, human.
The next data set deals with Bax. The data set is described as follows: ELISA for Bax in MDA-MB-231 cells. Format: cell-based, human. The following applies: MDA-MB-231, 4.64 µM 7a, 72 h.
Another data set deals with MCF-7. To be noted: read-out: IC50 against MCF-7; cited from earlier work.
In the next data set the test system is HCT-116. To be noted: cited from earlier work.
[6] abbreviates: MDA-MB-231, 4.64 µM 7a, 72 h, ELISA.

Consider 2 molecules from PMC12056735 (RSC Advances, 2025).

Where two headings read alike, the source gives them in different places.

Sequence of VEGFR-2 (P35968 20-1356): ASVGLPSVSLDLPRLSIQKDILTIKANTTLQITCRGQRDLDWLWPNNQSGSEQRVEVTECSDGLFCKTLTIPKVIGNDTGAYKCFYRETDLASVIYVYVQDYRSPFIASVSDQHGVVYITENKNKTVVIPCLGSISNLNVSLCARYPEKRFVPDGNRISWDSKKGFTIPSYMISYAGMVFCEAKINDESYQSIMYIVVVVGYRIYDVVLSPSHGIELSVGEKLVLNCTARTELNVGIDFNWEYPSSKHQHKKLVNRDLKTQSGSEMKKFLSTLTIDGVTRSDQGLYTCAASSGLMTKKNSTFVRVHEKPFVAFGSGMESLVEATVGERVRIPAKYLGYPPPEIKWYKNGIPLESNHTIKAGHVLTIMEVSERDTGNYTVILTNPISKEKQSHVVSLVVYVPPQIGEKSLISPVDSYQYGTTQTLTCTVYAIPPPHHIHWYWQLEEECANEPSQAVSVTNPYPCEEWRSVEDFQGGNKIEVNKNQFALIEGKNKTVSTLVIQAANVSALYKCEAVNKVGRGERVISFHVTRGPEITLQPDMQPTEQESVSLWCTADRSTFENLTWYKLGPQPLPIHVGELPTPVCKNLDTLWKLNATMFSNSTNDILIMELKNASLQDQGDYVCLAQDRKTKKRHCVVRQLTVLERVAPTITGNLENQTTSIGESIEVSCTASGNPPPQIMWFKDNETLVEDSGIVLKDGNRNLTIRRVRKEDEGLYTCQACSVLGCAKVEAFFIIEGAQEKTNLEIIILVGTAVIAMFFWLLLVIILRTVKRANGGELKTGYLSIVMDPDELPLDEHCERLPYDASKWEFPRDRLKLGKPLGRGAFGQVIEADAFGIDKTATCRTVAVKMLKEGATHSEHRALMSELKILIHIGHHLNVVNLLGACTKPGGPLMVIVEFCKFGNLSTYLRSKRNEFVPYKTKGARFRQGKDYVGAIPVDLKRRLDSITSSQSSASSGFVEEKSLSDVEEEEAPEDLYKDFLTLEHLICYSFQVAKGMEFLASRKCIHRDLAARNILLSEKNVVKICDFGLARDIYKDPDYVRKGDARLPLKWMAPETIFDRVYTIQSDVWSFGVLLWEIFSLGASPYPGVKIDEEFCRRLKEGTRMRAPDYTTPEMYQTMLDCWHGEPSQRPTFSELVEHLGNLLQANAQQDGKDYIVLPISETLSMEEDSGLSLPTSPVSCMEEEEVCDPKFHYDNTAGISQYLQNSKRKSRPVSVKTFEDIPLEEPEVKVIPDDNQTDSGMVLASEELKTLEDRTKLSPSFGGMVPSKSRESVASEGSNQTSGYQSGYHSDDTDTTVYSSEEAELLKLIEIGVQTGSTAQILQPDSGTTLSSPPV

In general, IC50 refers to the concentration that gives 50% inhibition. Turning to `CC(=O)c1nn(-c2ccccc2Cl)/c(=N/N=C(\C)c2ccc(NC(=O)c3cccnc3)cc2)s1` [Compound 7a, N-(4-((E)-1-(((Z)-5-Acetyl-3-(2-chlorophenyl)-1,3,4-thiadiazol-2(3H)-ylidene)hydrazono)ethyl)phenyl)nicotinamide], the “Selectivity index (SI) for MDA-MB-231” value in the data set with MDA-MB-231 cells [1] is listed as 15.86. Besides, the “Selectivity index (SI) for MCF-7” value in the data set on MCF-7 cells turned out to be 8.14. In addition, the IC50 at 24 h in data set [2] came to 73.6 ± 3.8 µM. The same molecule had an IC50 at 24 h in [3] of 57.7 ± 3.3 µM. The molecule further returned an IC50 against VEGFR-2 of 0.095 ± 0.05 µM. Moreover, in the data set with MDA-MB-231 cells [4], the “Cell cycle distribution, G0/G1” value is recorded as 33%; the “Cell cycle distribution, G2/M” value is reported as 8%; the “Cell cycle distribution, S” value turned out to be 59%. Further, in the data set on MDA-MB-231 cells [5] (Homo sapiens, MDA-MB-231, 48 h, read-out: Viable cells), the viability at 4.64 µM came to 50%. Besides, in the data set with MDA-MB-231 cells [5] (MDA-MB-231, 4.64 µM 7a, 48 h), the Early apoptosis is recorded as 1.06%, the Late apoptosis turned out to be 44.01% and the Necrosis is recorded as 4.94%. For the same molecule, the Caspase-3 conc. in the data set on caspase-3 (setting [6]) is 441.93. Besides, in the data set with caspase-3 (fold vs control MDA-MB-231 (FLD = 1), upregulated), the “Caspase-3 FLD” value was 8.2 fold. In the data set on Bcl-2 (setting [6]), the Bcl-2 conc. was 1.53. In addition, the “Bcl-2 FLD” value in the data set with Bcl-2 (fold vs control MDA-MB-231 (FLD = 1), downregulated) is 3.68 fold. This molecule yielded a Bax conc. with Bax of 394.72.

In the case of `CNC(=O)c1cc(Oc2ccc(NC(=O)Nc3ccc(Cl)c(C(F)(F)F)c3)cc2)ccn1` [Sorafenib], the IC50 at 24 h in data set [2] worked out at 10.6 ± 0.8 µM; in data set [3], 13.4 ± 1.1 µM. Further, the IC50 in the data set on MCF-7 was 6.72 µM; in the data set with HCT-116 (read-out: IC50 against HCT-116) it was 9.3 µM; in the data set with HCT-116 (read-out: IC50 against HCT-116 cells), 7.28 µM.
